Calls of active or inactive are those of the source. No cut-off for these calls is given here.
Assays:
Assay type in all cases: functional
HT-29 = assay: Growth inhibition of human HT-29 cells at 10 uM after 48 hrs by SRB assay; settings: HT-29, 48 h, read-out: GI
Method in brief: (§1)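 Cells grown in RPMI 1640 with 5% FBS and 2 mM L-glutamine, plated at 5000–40,000 cells/well by doubling time and preincubated 24 h (37 °C, 5% CO2); a time-zero plate is TCA-fixed. Single dose added, then 48 h incubation. Fixed with cold TCA, stained with 0.4% SRB, dye solubilized in 10 mM Tris base, absorbance at 515 nm; percent growth vs time-zero and untreated control.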

NCI-H226 = assay: Growth inhibition of human NCI-H226 cells at 10 uM after 48 hrs by SRB assay; settings: NCI-H226, 48 h, read-out: GI; method in brief: as §1
SNB-75 = assay: Growth inhibition of human SNB75 cells at 10 uM after 48 hrs by SRB assay; settings: SNB-75, 48 h, read-out: GI
Method in brief: (§2)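 NCI 60-cell-line screen with a single 10 µM dose. Cells are grown in RPMI 1640 with 5% FBS and 2 mM L-glutamine, plated at 5000–40,000 cells/well according to doubling time, and preincubated 24 h at 37 °C, 5% CO2; time-zero plates are TCA-fixed at that point. Drug exposure is 48 h. Adherent cells are fixed with cold TCA, stained with 0.4% SRB in 1% acetic acid and read at 515 nm. Percent growth is calculated relative to time-zero and untreated controls and reported as GI%.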

[1] = Cytotoxicity against human non-small cell lung cancer cells after 48 hrs by SRB assay; settings: Cancer cell lines
Method in brief: (§3)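 Five-concentration screen (10-fold or ½-log serial dilutions) on the 60-line panel. Cells grown in RPMI 1640 with 5% FBS and 2 mM L-glutamine, plated at 5000–40,000/well by doubling time, preincubated 24 h at 37 °C, 5% CO2, then exposed 48 h. Time-zero plates TCA-fixed. SRB stain, Tris-solubilized, A515. GI50, TGI and LC50 derived from Tz, C and Ti.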

TK-10 = assay: Growth inhibition of human TK10 cells at 10 uM after 48 hrs by SRB assay; settings: TK-10, 48 h, read-out: GI; method in brief: as §2
MDA-MB-231 = assay: Growth inhibition of human MDA-MB-231 cells at 10 uM after 48 hrs by SRB assay; settings: MDA-MB-231, 48 h, read-out: GI; method in brief: as §1
SK-OV-3 = assay: Growth inhibition of human SKOV3 cells at 10 uM after 48 hrs by SRB assay; settings: SK-OV-3, 48 h, read-out: GI; method in brief: as §2
MOLT-4 = assay: Growth inhibition of human MOLT4 cells at 10 uM after 48 hrs by SRB assay; method in brief: as §1
[2] = Cytotoxicity against human ovarian cancer cells after 48 hrs by SRB assay; settings: Cancer cell lines; method in brief: as §3
UACC-257 = assay: Growth inhibition of human UACC257 cells at 10 uM after 48 hrs by SRB assay; settings: UACC-257, 48 h, read-out: GI; method in brief: as §2
A549 = assay: Growth inhibition of human A549 cells at 10 uM after 48 hrs by SRB assay; settings: A549, 48 h, read-out: GI; method in brief: as §1
CCRF-CEM = assay: Growth inhibition of human CCRF-CEM cells at 10 uM after 48 hrs by SRB assay; settings: read-out: GI; method in brief: as §1
[3] = Cytotoxicity against human breast cancer cells after 48 hrs by SRB assay; settings: Cancer cell lines; method in brief: as §3
MDA-MB-435 = assay: Growth inhibition of human MDA-MB-435 cells at 10 uM after 48 hrs by SRB assay; settings: MDA-MB-435, 48 h, read-out: GI; method in brief: as §1
[4] = Cytotoxicity against human leukemia cells after 48 hrs by SRB assay; settings: Leukemia cell; method in brief: as §3
[5] = Cytotoxicity against human renal cancer cells after 48 hrs by SRB assay; settings: Cancer cell lines; method in brief: as §3
[6] = Cytotoxicity against human CNS cancer cells after 48 hrs by SRB assay; settings: Cancer cell lines; method in brief: as §3
HCT-116 = assay: Growth inhibition of human HCT116 cells at 10 uM after 48 hrs by SRB assay; settings: HCT-116, 48 h, read-out: GI; method in brief: as §1
T47D = assay: Growth inhibition of human T47D cells at 10 uM after 48 hrs by SRB assay; settings: read-out: GI; method in brief: as §2
HL-60(TB) = assay: Growth inhibition of human HL-60(TB) cells at 10 uM after 48 hrs by SRB assay; settings: HL-60, 48 h, read-out: GI
Method in brief: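 Single-concentration pass across the 60-line panel in RPMI 1640 with 5% FBS. Cells preincubated 24 h, then exposed 48 h at 37 °C, 5% CO2. Read by SRB staining with absorbance at 515 nm. Percent growth is taken relative to time-zero and untreated controls and reported as percent growth inhibition (GI %).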

OVCAR-8 = assay: Growth inhibition of human OVCAR8 cells at 10 uM after 48 hrs by SRB assay; settings: OVCAR-8, 48 h, read-out: GI; method in brief: as §1
K562 = assay: Growth inhibition of human K562 cells at 10 uM after 48 hrs by SRB assay; settings: K562, 48 h, read-out: GI; method in brief: as §1
[7] = Cytotoxicity against human colon cancer cells after 48 hrs by SRB assay; settings: Cancer cell lines; method in brief: as §3
OVCAR-3 = assay: Growth inhibition of human OVCAR3 cells at 10 uM after 48 hrs by SRB assay; settings: OVCAR-3, 48 h, read-out: GI; method in brief: as §1
COLO 205 = assay: Growth inhibition of human COLO205 cells at 10 uM after 48 hrs by SRB assay; settings: COLO 205, 48 h, read-out: GI; method in brief: as §1
SW-620 = assay: Growth inhibition of human SW620 cells at 10 uM after 48 hrs by SRB assay; settings: SW-620, 48 h, read-out: GI; method in brief: as §2
KM12 = assay: Growth inhibition of human KM12 cells at 10 uM after 48 hrs by SRB assay; settings: KM12, 48 h, read-out: GI; method in brief: as §1
RPMI-8226 = assay: Growth inhibition of human RPMI8226 cells at 10 uM after 48 hrs by SRB assay; settings: RPMI-8226, 48 h, read-out: GI; method in brief: as §1
[8] = Cytotoxicity against human prostate cancer cells after 48 hrs by SRB assay; settings: Cancer cell lines; method in brief: as §3
[9] = Cytotoxicity against human melanoma cells after 48 hrs by SRB assay; settings: Melanoma cell; method in brief: as §3
[10] = Growth inhibition of human HCC2998 cells at 10 uM after 48 hrs by SRB assay; settings: HCC 2998, 48 h, read-out: GI; method in brief: as §1
[11] = read-out: LC50 (the source's name)

Work on `Nc1ccc(Sc2ccc3c4c2cccc4c(=O)n2c4ccccc4nc32)cc1` yielded an inhibition of growth at 10 µM (HT-29) of 33.3%, an inhibition of growth at 10 µM (NCI-H226) of 59.4% and an inhibition of growth at 10 µM (SNB-75) of 56.3%. The GI50 [1] was 3.94 µM, the TGI [1] was 32.5 µM and the inhibition of growth at 10 µM (TK-10) was 21.4%. The inhibition of growth at 10 µM (MDA-MB-231) was 45.6%, the inhibition of growth at 10 µM (SK-OV-3) was 46.1% and the “growth inhibition (GI)” value (MOLT-4) was “Active”. For the same molecule, the GI50 [2] was 6.97 µM, the TGI [2] was 37.4 µM and the CC50 [2, 11] was 97.9 µM. It also gave an inhibition of growth at 10 µM (UACC-257) of 29%, an inhibition of growth at 10 µM (A549) of 79.4% and an inhibition of growth at 10 µM (CCRF-CEM) of 55.1%. For the same molecule, the GI50 [3] was 5.2 µM, the TGI [3] was 46 µM and the CC50 [3, 11] was over 100 µM. For the same molecule, the inhibition of growth at 10 µM (MDA-MB-435) was under 20%, the GI50 [4] was 2.9 µM and the TGI [4] was 44.5 µM. The CC50 [4, 11] was over 100 µM, the GI50 [5] was 3.3 µM and the TGI [5] was 15.4 µM. The CC50 [5, 11] was 88.9 µM, the GI50 [6] was 4.09 µM and the TGI [6] was 45.4 µM. It also gave a CC50 [6, 11] of 94 µM, an inhibition of growth at 10 µM (HCT-116) of 53.2% and an inhibition of growth at 10 µM (T47D) of 60.4%. It also gave an inhibition of growth at 10 µM (HL-60(TB)) of 81.8%, an inhibition of growth at 10 µM (OVCAR-8) of 50% and an inhibition of growth at 10 µM (K562) of 39.7%. It also gave a GI50 [7] of 6.58 µM, a TGI [7] of 60.8 µM and a CC50 [7, 11] of 98.8 µM. For the same molecule, the inhibition of growth at 10 µM (OVCAR-3) was 22.2%, the inhibition of growth at 10 µM (COLO 205) was 49.2% and the inhibition of growth at 10 µM (SW-620) was 53.8%. The inhibition of growth at 10 µM (KM12) was 26.4%, the inhibition of growth at 10 µM (RPMI-8226) was 50% and the GI50 [8] was 3.23 µM. For the same molecule, the TGI [8] was 17.9 µM, the GI50 [9] was 6.93 µM and the LC50 [9] was 83.9 µM. The TGI [9] was 35.1 µM and the inhibition of growth at 10 µM [10] was under 20%.

For `O=c1c2cccc3c(Nc4ccc(F)cc4)ccc(c32)c2nc3ccccc3n12`, the inhibition of growth at 10 µM (HT-29) was under 20%, the inhibition of growth at 10 µM (NCI-H226) was under 20% and the inhibition of growth at 10 µM (SNB-75) was 29.2%. It also gave an inhibition of growth at 10 µM (TK-10) of 24.7%, an inhibition of growth at 10 µM (MDA-MB-231) of 29.1% and an inhibition of growth at 10 µM (SK-OV-3) of under 20%. The inhibition of growth at 10 µM (MOLT-4; MOLT-4, 48 h, read-out: GI) was under 20%, the inhibition of growth at 10 µM (UACC-257) was under 20% and the inhibition of growth at 10 µM (A549) was under 20%. For the same molecule, the inhibition of growth at 10 µM (CCRF-CEM) was under 20%, the inhibition of growth at 10 µM (MDA-MB-435) was under 20% and the inhibition of growth at 10 µM (HCT-116) was under 20%. It also gave an inhibition of growth at 10 µM (T47D) of 76.6%, an inhibition of growth at 10 µM (HL-60(TB)) of under 20% and an inhibition of growth at 10 µM (OVCAR-8) of under 20%. For the same molecule, the inhibition of growth at 10 µM (K562) was under 20%, the inhibition of growth at 10 µM (OVCAR-3) was under 20% and the inhibition of growth at 10 µM (COLO 205) was under 20%. For the same molecule, the inhibition of growth at 10 µM (SW-620) was under 20%, the inhibition of growth at 10 µM (KM12) was 25.6% and the inhibition of growth at 10 µM (RPMI-8226) was 42.6%. For the same molecule, the inhibition of growth at 10 µM [10] was 23.9%.
